Source: ChEMBL document CHEMBL4130528, “Serotonin Analogues as Inhibitors of Breast Cancer Cell Growth” (ACS Med Chem Lett, 2017)
Calls of active or inactive are those of the source. No cut-off for these calls is given here.

How the values were obtained:
MDA-MB-231 [1] = assay: Inhibition of PI3K/AKT in human MDA-MB-231 cells assessed as reduction in mTOR phosphorylation at Ser2448 up to 10 uM by Western blot analysis; assay type: cell-based
MDA-MB-231 [2] = assay: Inhibition of mTORC1 signaling in human MDA-MB-231 cells assessed as reduction in S6 phosphorylation at Ser244 at 20 uM after 12 hrs by RPPA analysis; assay type: cell-based
MDA-MB-231 [3] = assay: Inhibition of mTORC1 signaling in human MDA-MB-231 cells assessed as reduction in S6 phosphorylation at Ser235 at 20 uM after 12 hrs by RPPA analysis; assay type: cell-based
MDA-MB-231 [4] = assay: Cytotoxicity against human MDA-MB-231 cells assessed as reduction in cell viability up to 10 uM in serum-free medium by cell titer 96 aqueous one solution based assay; assay type: functional
Outline: (§1)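 Viability was measured by MTS after treating triple-negative breast cancer cells in serum-free medium, either alone or with BSA added to the serum-free medium, across a concentration series.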

[5] = target: T1, AMP-activated protein kinase, AMPK (Homo sapiens) (UniProt P54646+O43741+P54619+Q9UGJ0+Q9Y478+Q13131+Q9UGI9); assay: Increase in AMPK phosphorylation at T172 in human MCF7 cells at 20 uM after 12 hrs by RPPA analysis; assay type: cell-based
MCF7 [6] = assay: Inhibition of PI3K/AKT in human MCF7 cells assessed as reduction in mTOR phosphorylation at Ser2448 at 20 uM after 12 hrs by RPPA analysis; assay type: cell-based
MDA-MB-231 [7] = assay: Inhibition of mTORC1 signaling in human MDA-MB-231 cells assessed as reduction in S6 phosphorylation at Ser236 at 20 uM after 12 hrs by RPPA analysis; assay type: cell-based
MDA-MB-157 [8] = assay: Cytotoxicity against human MDA-MB-157 cells assessed as reduction in cell viability up to 10 uM in serum-free medium by cell titer 96 aqueous one solution based assay; assay type: functional; outline: as §1
MDA-MB-157 [9] = assay: Inhibition of PI3K/AKT in human MDA-MB-157 cells assessed as reduction in mTOR phosphorylation at Ser2448 up to 10 uM by Western blot analysis; assay type: cell-based
MDA-MB-231 [10] = assay: Inhibition of mTORC1 signaling in human MDA-MB-231 cells assessed as reduction in p70S6K phosphorylation at Thr389 at 20 uM after 12 hrs by RPPA analysis; assay type: cell-based
[11] = target: T1, AMP-activated protein kinase, AMPK (Homo sapiens); assay: Increase in AMPK phosphorylation at T172 in human MDA-MB-231 cells at 20 uM after 12 hrs by RPPA analysis; assay type: cell-based
MDA-MB-157 [12] = assay: Induction of apoptosis in human MDA-MB-157 cells assessed as increase in cleaved PARP level up to 10 uM by Western blot analysis; assay type: functional, cell-based
Outline: (§2)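 Cells were treated with a range of compound concentrations. Apoptosis was assessed by Western blot detection of cleaved poly-ADP ribose polymerase (PARP).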

MDA-MB-157 [13] = assay: Induction of apoptosis in human MDA-MB-157 cells assessed as increase in caspase 3/7 activity up to 10 uM by Caspase-Glo 3/7 luciferase-based assay; assay type: functional, cell-based
Outline: (§3)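 Cells were treated with a range of compound concentrations. Apoptosis was read as caspase-3/7 activity using a luciferase-based luminescent assay.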

MDA-MB-231 [14] = assay: Induction of apoptosis in human MDA-MB-231 cells assessed as increase in caspase 3/7 activity by Caspase-Glo 3/7 luciferase-based assay; assay type: functional, cell-based; outline: as §3
MDA-MB-231 [15] = assay: Inhibition of mTORC1 signaling in human MDA-MB-231 cells assessed as reduction in […] at 10 uM by Western blot analysis; assay type: cell-based
MDA-MB-231 [16] = assay: Induction of apoptosis in human MDA-MB-231 cells assessed as increase in cleaved PARP level up to 10 uM by Western blot analysis; assay type: functional, cell-based; outline: as §2
MDA-MB-231 [17] = assay: Effect on total p70S6K level in human MDA-MB-231 cells at 20 uM after 12 hrs by RPPA analysis; assay type: cell-based; details: mda-mb-231, 12 h
MDA-MB-231 [18] = assay: Effect on total S6 level in human MDA-MB-231 cells at 20 uM after 12 hrs by RPPA analysis; assay type: cell-based; details: mda-mb-231, 12 h
MDA-MB-157 [19] = assay: Cytotoxicity against human MDA-MB-157 cells assessed as reduction in cell viability up to 10 uM after 24 to 72 hrs by cell titer 96 aqueous one solution based assay; assay type: functional
Outline: (§4)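 Triple-negative breast cancer cells were incubated with compound for 24, 48 or 72 h. Viability was then measured by MTS assay across a concentration series.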

MDA-MB-157 [20] = assay: Inhibition of mTORC1 signaling in human MDA-MB-157 cells assessed as reduction in […] at 10 uM by Western blot analysis; assay type: cell-based
MDA-MB-157 [21] = assay: Cytotoxicity against human MDA-MB-157 cells assessed as reduction in cell viability up to 10 uM in presence of bovine serum albumin by cell titer 96 aqueous one solution based assay; assay type: functional; outline: as §1
MDA-MB-231 [22] = assay: Cytotoxicity against human MDA-MB-231 cells assessed as reduction in cell viability by cell titer 96 aqueous one solution based assay; assay type: functional
Outline: (§5)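 MDA-MB-231 and MCF-7 breast cancer cells were treated with increasing concentrations of compound. Viability was read by MTS assay, and IC50 values were derived from the concentration–response data.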

MCF7 [23] = assay: Cytotoxicity against human MCF7 cells assessed as reduction in cell viability by cell titer 96 aqueous one solution based assay; assay type: functional; outline: as §5
MDA-MB-231 [24] = assay: Cytotoxicity against human MDA-MB-231 cells assessed as reduction in cell viability up to 10 uM in presence of bovine serum albumin by cell titer 96 aqueous one solution based assay; assay type: functional; outline: as §1
MDA-MB-231 [25] = assay: Inhibition of PI3K/AKT in human MDA-MB-231 cells assessed as reduction in mTOR phosphorylation at Ser2448 at 20 uM after 12 hrs by RPPA analysis; assay type: cell-based
MDA-MB-231 [26] = assay: Inhibition of mTORC1 signaling in human MDA-MB-231 cells assessed as reduction in S6 phosphorylation at Ser240 at 20 uM after 12 hrs by RPPA analysis; assay type: cell-based
[27] = target: T2, Acetyl-CoA carboxylase (Homo sapiens) (UniProt Q13085+O00763); assay: Increase in ACC phosphorylation at Ser79 in human MDA-MB-231 cells at 20 uM after 12 hrs by RPPA analysis; assay type: cell-based
[28] = target: T2, Acetyl-CoA carboxylase (Homo sapiens); assay: Increase in ACC phosphorylation at Ser79 in human MCF7 cells at 20 uM after 12 hrs by RPPA analysis; assay type: cell-based
MDA-MB-231 [29] = assay: Cytotoxicity against human MDA-MB-231 cells assessed as reduction in cell viability up to 10 uM after 24 to 72 hrs by cell titer 96 aqueous one solution based assay; assay type: functional; outline: as §4

CCCCCCCCCOc1cccc2[nH]cc(CCN)c12.Cl
inhibition (MDA-MB-231 [1]): inactive | inhibition (MDA-MB-231 [2]): Active | inhibition (MDA-MB-231 [3]): Active | Activity (MDA-MB-231 [4]): Active | Activity [5]: Active | inhibition (MCF7 [6]): inactive | inhibition (MDA-MB-231 [7]): Active | Activity (MDA-MB-157 [8]): Active | inhibition (MDA-MB-157 [9]): inactive | inhibition (MDA-MB-231 [10]): Active | Activity [11]: Active | Activity (MDA-MB-157 [12]): Active | Activity (MDA-MB-157 [13]): Active | Activity (MDA-MB-231 [14]): Dose-dependent effect | inhibition (MDA-MB-231 [15]): Active | Activity (MDA-MB-231 [16]): Active | Activity (MDA-MB-231 [17]): Non-Toxic | Activity (MDA-MB-231 [18]): Non-Toxic | Activity (MDA-MB-157 [19]): Active | inhibition (MDA-MB-157 [20]): Active | Activity (MDA-MB-157 [21]): Active | IC50 (MDA-MB-231 [22]): 4.2 µM | IC50 (MCF7 [23]): 4.9 µM | Activity (MDA-MB-231 [24]): inactive | inhibition (MDA-MB-231 [25]): inactive | inhibition (MDA-MB-231 [26]): Active | Activity [27]: Active | Activity [28]: Active | Activity (MDA-MB-231 [29]): Active

CCCCCCCCCCCOc1ccc2[nH]cc(CCN)c2c1
IC50 (MDA-MB-231 [22]): 4.4 µM | IC50 (MCF7 [23]): 6.1 µM

CCCCC(CC)COc1ccc2[nH]cc(CCN)c2c1 (stereo not given)
IC50 (MDA-MB-231 [22]): 8.2 µM | IC50 (MCF7 [23]): 15 µM

NCCc1c[nH]c2ccc(OCc3ccc(COc4ccc5[nH]cc(CCN)c5c4)cc3)cc12
IC50 (MDA-MB-231 [22]): 20 µM | IC50 (MCF7 [23]): 24 µM

NCCc1c[nH]c2ccccc12 [TRYPTAMINE]
IC50 (MDA-MB-231 [22]): > 50 µM | IC50 (MCF7 [23]): > 50 µM

CCCCCCCCCCCCCCCCOc1ccc2[nH]cc(CCN)c2c1
IC50 (MDA-MB-231 [22]): 7.5 µM | IC50 (MCF7 [23]): 13 µM

CCCCCCCCCCCCOc1cccc2c(CCN)c[nH]c12
IC50 (MDA-MB-231 [22]): 4.6 µM | IC50 (MCF7 [23]): 8.6 µM

N#CCCCCCCOc1ccc2[nH]cc(CCN)c2c1
IC50 (MDA-MB-231 [22]): > 50 µM | IC50 (MCF7 [23]): > 50 µM

CCCCCCCCCCCCCCOc1ccc2[nH]cc(CCN)c2c1
IC50 (MDA-MB-231 [22]): 4.8 µM | IC50 (MCF7 [23]): 8.4 µM
